This is a sample that favours compounds with a hit; in the whole collection about 2.2% have one here.
PABP1 MLLE inh: inhibitors of PABP1 MLLE–PAM2 peptide binding, primary screen, biochemical, fluorescence polarization, FITC-PAM2, GST-MLLE; inhibition, % at 20 µM; Polyadenylate-binding protein 1 (Homo sapiens), P11940; 360,000 tested, 0.36% active; in the data active = inhibition above about 35%, passing the limit was not always enough;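 also: plate controls were DMSO wells with GST-MLLE for no effect and wells lacking GST-MLLE protein for full effect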
Target sequence (P11940 whole entry, looked up): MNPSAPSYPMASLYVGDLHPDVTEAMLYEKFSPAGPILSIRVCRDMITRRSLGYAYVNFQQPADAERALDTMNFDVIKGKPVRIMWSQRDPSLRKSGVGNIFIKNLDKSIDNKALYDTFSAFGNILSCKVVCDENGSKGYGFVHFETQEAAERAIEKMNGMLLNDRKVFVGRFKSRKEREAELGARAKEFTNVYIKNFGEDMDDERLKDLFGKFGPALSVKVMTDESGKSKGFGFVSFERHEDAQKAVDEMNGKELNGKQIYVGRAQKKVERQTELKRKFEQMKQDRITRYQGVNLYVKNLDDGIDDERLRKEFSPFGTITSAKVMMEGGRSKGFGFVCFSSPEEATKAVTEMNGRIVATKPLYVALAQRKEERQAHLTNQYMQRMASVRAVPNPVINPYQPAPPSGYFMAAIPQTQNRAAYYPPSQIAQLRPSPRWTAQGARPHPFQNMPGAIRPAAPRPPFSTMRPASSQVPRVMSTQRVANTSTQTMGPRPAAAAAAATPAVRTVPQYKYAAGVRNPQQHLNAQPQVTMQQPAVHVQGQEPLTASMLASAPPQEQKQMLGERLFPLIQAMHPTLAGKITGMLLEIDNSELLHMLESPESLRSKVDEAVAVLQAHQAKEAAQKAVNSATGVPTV
eIF4H inh: human eIF4H binding inhibitors, primary screen, translation initiation inhibitor project, biochemical, uHTS, fluorescence polarization; inhibition, % at 35 µM; Eukaryotic translation initiation factor 4H (Homo sapiens), Q15056; 290,000 tested, 0.94% active; eIF4H fluorescence polarization binding assay;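 also: calls also rest on retests at 20 µM and on dose response follow-up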
IMP-1 inh: IMP-1 metallo-beta-lactamase inhibitors, primary screen, biochemical, epi-absorbance readout, Pseudomonas aeruginosa enzyme | metallo-beta-lactamase IMP-1 (Pseudomonas aeruginosa) | purified IMP-1, nitrocefin hydrolysis, epi-absorbance fluorescence | inhibition, % at 5.6 µM | 290,000 tested, 0.45% active | AID 1556, 2009;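 active = inhibition above the mean plus 3 SD of all compounds in the same screening run, cut at about 4.5% in these data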;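 also: 0% = IMP-1 with DMSO and 100% = DMSO wells lacking enzyme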
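System: purified IMP-1; amount: IMP-1 0.2 nM before substrate addition; compound: single dose, 5.6 µM; times: 25 °C, 15 min preincubation, 25 min reaction; signal: Epi-absorbance via hydrolysed-nitrocefin quenching of white-plate fluorescence, 480/530 nm, EDTA stop; benchmarks: DMSO with and without IMP-1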
VIM-2 inhibitor: VIM-2 metallo-beta-lactamase inhibitors, primary screen, biochemical, epi-absorbance readout, Pseudomonas aeruginosa enzyme | purified VIM-2, nitrocefin hydrolysis, epi-absorbance fluorescence | inhibition, % at 5.6 µM | 290,000 tested, 0.89% active | AID 1527, 2009;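 active = inhibition above the mean of all tested compounds plus 3 SD, cutoff set per screening run, cut at about 7.5% in these data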;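 also: red hydrolysis product quenches plate fluorescence so inhibitors raise well fluorescence; 0% = enzyme with DMSO and 100% = DMSO without enzyme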
PABP FP inh: PABP poly(A) RNA binding inhibitors, primary screen, biochemical, fluorescence polarization, uHTS; Polyadenylate-binding protein 1 (Homo sapiens), P11940; calls only at 35 µM; 290,000 tested, 1% active; AID 2014, 2009;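 also: calls also rest on retests at 20 µM and on dose response follow-up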
* hit, by the source's call; i = inactive; ? = inconclusive; / = not tested or not shown; + = active, no number. Unless noted, no rule for the calls is given here.

SMILES	PABP1 MLLE inh	eIF4H inh	IMP-1 inh	VIM-2 inhibitor	PABP FP inh
CC1CCCC(N2CCN(C(=O)c3ccccc3F)CC2)C1 (stereo unspecified)	5	-5	-5	-1	i
COc1ccc(N2C(=O)[C@@H]3[C@H](C2=O)[C@H]2C=CC=NN2[C@@H]3C(=O)Nc2ccc(Cl)cc2)cc1	1	-2	-3	-3	i
C[C@@]12C(=O)N(Cc3ccccc3)CC(=O)N1[C@H](/C=C/c1ccccc1)[C@@H]1C(=O)N(c3ccccc3)C(=O)[C@@H]12	/	-1	-3	1	i
COc1cc2c(cc1OC)C(c1ccccc1O)N(C1CC(=O)N(c3ccccc3)C1=O)CC2 (stereo unspecified)	40*	1	-4	-5	i
CCCCn1c2ccc(F)cc2c2nnc(SCCN3CCCCC3)nc21	23	4	-4	8.4*	i
COc1ccc(CCC(=O)NCCS(=O)(=O)N2CCN(c3ccc(F)cc3)CC2)cc1	17	/	/	/	/
CCCCN(CC)S(=O)(=O)c1ccc2c(c1)n(C)c(=O)c(=O)n2C	-1	-6	-1	-2	i
C(=C/c1ccnc2nc(SC/C=C/c3ccccc3)nn12)/c1ccccc1	7	-4	-2	-3	i
CCOC(=O)c1ccc2c(c1)n(CC)c(C)[n+]2CC	-125	-5	-2	-2	i
CCc1cc(C(=O)OC)c(NC(=O)CC2Nc3cc(C)c(C)cc3NC2=O)s1 (stereo unspecified)	-32	0	-2	-1	i
COc1ccc(NC(=O)CN2C(=O)S/C(=C/c3cccn3-c3ccc(C(=O)O)cc3)C2=O)cc1	5	87*	-3	-3	+
CCOC(=O)c1c(Nc2ccc(Cl)cc2)sc(/C=C2\C=Nc3ccccc32)c1O	-55	?	-1	-2	+
O=C(NN1C(=O)/C(=C/C=C/c2ccccc2)SC1=S)c1ccncc1	-77	2	-2	-3	i
COCCNC(=S)N(CCO)Cc1cc2cc3c(cc2[nH]c1=O)OCCO3	39*	6	-1	0	i
CCC/C(=N/NC(=O)c1csc(C)c1C)c1ccc(Cl)s1	6	+	-1	0	i
CCN=C1S/C(=C\c2sccc2C)C(=O)N1CC	2	-3	-2	-3	i
CC1CC(C)CN(CCCNC(=O)c2cc3c(=O)[nH]c4ccccc4c3n2C)C1 (stereo unspecified)	-6	-3	-2	12*	i
O=C(NCCCN1CCCC1)c1[nH]c(C(F)(F)F)nc1-c1ccccc1	5	/	/	/	/
O=C(O)CCSSCCC(=O)O	-2	/	/	/	/
CC1CCN(C(=O)c2ccc3c(c2NCCO)C(=O)c2ccccc2C3=O)CC1	-1	-5	-5	0	i
CC[n+]1c(C)n(-c2ccccc2)c2ccc(C(=O)OC)cc21	-85	1	-3	0	+
CCOC(=O)c1ccc2c(c1)[n+](CC)c(C)n2-c1ccccc1	-120	-9	2	1	+
CCc1c(C)sc(NC(=O)c2cc(C)on2)c1C#N	18	5	-1	0	i
Cc1cc(NC(=O)Cc2cccs2)no1	-10	64	6.8*	-3	i
CC1=CC(=O)c2c(O)ccc(O)c2C1=O	/	112*	5.3*	3	+
SMILES	PABP1 MLLE inh	eIF4H inh	IMP-1 inh	VIM-2 inhibitor	PABP FP inh
CC[C@H](C)[C@@H](CN[C@H](CCCCNC)CNC)NCC1CCCC1	-3	11	-3	12*	i
CCCC(=O)N1CCC1(C)C(=O)Nc1cc(OC)ccc1OC (stereo unspecified)	1	/	/	/	/
Cc1ccc(CNC(=O)c2cc3c(=O)n4ccccc4nc3n(Cc3ccco3)c2=N)cc1	-7	56*	/	/	+
O=c1c2cc(F)ccc2sn1-c1ccc(F)cc1	43*	/	/	/	/
CSc1nc(NCC(C)O)c2c3c(sc2n1)CN(C)CC3 (stereo unspecified)	14	30	-3	5	i
Oc1c(Br)cc(Br)c(/C=N/n2c(-c3ccccc3)n[nH]c2=S)c1Br	14	44*	0	-1	+
CCCN(CCC)C(=S)NC(=O)c1ccc(-c2ccccc2)cc1	39*	18	-2	-2	i
O=S(=O)(c1ccc2nc(-c3ccco3)c(-c3ccco3)nc2c1)N1CCOCC1	23	95*	0	-2	+
Nc1cn(C2OC(CO)C(O)C2O)c(=O)[nH]c1=O (stereo unspecified)	10	-3	6.3*	-1	i
Cc1ccc(-c2csc(NC(=O)N3CCOCC3)n2)cc1	-17	-2	-4	-3	i
Cc1ccccc1-n1c2nc(=O)n(C)c(=O)c-2cc2ccccc21	-41	83	-2	-2	+
CC1=CC(C)(C)N(S(=O)(=O)c2ccc(C)cc2)c2cc(C)ccc21	-6	6	-1	-4	i
CC(=O)Nc1cccc(NC(=O)CSc2ncc(C(=O)Nc3ccccc3)c(=O)n2C)c1	42*	/	/	/	/
COc1ccccc1CC(=O)NCC1CCCO1 (stereo unspecified)	9	-5	/	/	i
O=C(O)c1ccc(COc2ccc(/C=N/NC(=O)c3cccs3)cc2)cc1	-111	-1	-3	-2	+
Cn1c2ccc(F)cc2c2nnc(SCCN3CCCCC3)nc21	18	-14	-2	12*	i
CCOC(=O)N1CCN(C(=O)CN(C)S(=O)(=O)c2ccc(F)cc2)CC1	9	-18	-1	0	i
Cc1cnc(C(=O)OCC(=O)NC(C)c2ccccc2)cn1 (stereo unspecified)	-10	/	/	/	/
O=C(C(Sc1ccccc1)c1ccccc1)N1CCOCC1 (stereo unspecified)	5	-20	-4	-1	i
Cc1ccc(CN(C)C(=O)COC(=O)CSc2ccc([N+](=O)[O-])cc2)cc1	43*	/	/	/	/
NC(=O)CSc1nc(C23CC4CC(CC(C4)C2)C3)nc2ccccc12	2	-1	-2	-2	+
CC(C)CNC(=O)COC(=O)c1c2c(nc3ccccc13)/C(=C\c1cccs1)CC2	-6	/	/	/	/
CNC(=O)C[C@H]1C(=O)N(Cc2ccccc2)C[C@@H]1C	4	/	/	/	/
O=C(COC(=O)c1cccc(F)c1)NC(=O)NC1CCCC1	-6	/	/	/	/
CCCCCn1c(N)c(-c2nc3ccccc3s2)c2c([N+](=O)[O-])nn(C)c(=O)c21	4	-5	6.9*	0	i
CCCCOc1ccccc1C(=O)N(Cc1ccc(C)o1)C1CCS(=O)(=O)C1 (stereo unspecified)	-3	2	-2	-2	i
COc1cccc(-c2nc(=S)c3c(o2)CCCC3)c1	45*	-2	-3	0	i
S=c1[nH]nc(-c2ccc(Cl)cc2)n1/N=C/C=C/c1ccco1	-11	83*	-3	-3	+
